The source made the active and inactive calls. No cut-off for these calls is given here.
Columns and labels:
Mus musculus [1] = assay: Ability to reinduce anesthesia (70 mg/kg, iv) following recovery of loss of righting reflex obtained with hexobarbital.; assay type: functional
Mus musculus [2] = assay: Anticonvulsant activity against N-sulfamoylhexahydrozepine (10 mice were used per dose, ip); assay type: functional
Procedure, shortened: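 Mice given compound ip, 10 per dose, then challenged with N-sulfamoylhexahydroazepine by methods of ref 9; ED50 (mg/kg ip) for protection determined.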

[3] = Lethal dose was obtained by 2-h post administration (ip), using four male Royal Hart Wistar rats; assay type: toxicity, organism-based; settings: rat, in vivo
Procedure, shortened: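 Male Royal Hart Wistar rats, 136-160 g, housed in pairs in wire cages, given compound ip; deaths read 2 h after dosing, four rats per compound; LD50 estimated by probit analysis.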

Mus musculus [4] = assay: Effective dose against loss of righting reflex in mice (10 mice per dose, ip); assay type: functional
Procedure, shortened: (§1)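 Mouse behaviour after ip dosing assessed by a modification of the method of ref 7; ataxia, docility and loss of righting reflex scored, 10 mice per dose, ED50 in mg/kg ip.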

Mus musculus [5] = assay: Effective dose against Mice docility, ip administration; assay type: functional; procedure, shortened: as §1
Mus musculus [6] = assay: Ability to produce neurological deficit in the rotarod test (10 mice were used per dose, ip); assay type: functional
Procedure, shortened: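 Rotarod method of ref 10, intraperitoneal dosing, 10 mice per dose; neurological deficit scored and ND50 (mg/kg ip) derived.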

Mus musculus [7] = assay: Effective dose against Mice ataxia, ip administration; assay type: functional; procedure, shortened: as §1
Monkey = assay: Ratio of the oral dose of the test compound relative to that of methaqualone (15 mg/kg, po) to induce sleep in Cebus monkey; assay type: functional
Procedure, shortened: (§2)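 Cebus monkeys restrained in chairs within sound-attenuated cubicles; dosing per os at 5:00 p.m., five channels recorded, EEG over 13.5 h, Monday–Thursday, visually scored. Each animal its own control versus last 15 control nights (intragastric carboxymethylcellulose placebo). Value is oral dose of test substance relative to methaqualone 15 mg/kg po inducing sleep in the same monkey; NA = no sleep at any dose.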

[8] = Ratio of the oral dose of the test compound relative to that of methaqualone (15 mg/kg, po) to induce sleep in Cebus monkey; NA is Not Active.; assay type: functional, organism-based; procedure, shortened: as §2
[9] = Ratio of the oral dose of the test compound relative to that of methaqualone (15 mg/kg, po) to induce sleep in Cebus monkey;NA is Not Active.; assay type: functional, organism-based; procedure, shortened: as §2
Mus musculus [10] = assay: Effective dose against loss of righting reflex in mice;10 mice per dose(ip); assay type: functional; procedure, shortened: as §1

Compound	RD50 (Mus musculus [1])	ED50 (Mus musculus [2])	LD50 at 2 h [3]	ED50 (Mus musculus [4])	ED50 (Mus musculus [5])	ND50 (Mus musculus [6])	ED50 (Mus musculus [7])	Sleep ratio (Monkey)	Ratio [8]	Ratio [9]	ND50 (Mus musculus [10])
CN1C(=O)CCC1(O)c1cccc(Cl)c1 (stereo unspecified)	>150 mg/kg	> 150 mg/kg	> 400 mg/kg	> 200 mg/kg	158 mg/kg	>150 mg/kg	186 mg/kg				
O=C1CCC(O)(c2cccc(C(F)(F)F)c2)N1 (stereo unspecified)	150 mg/kg	> 200 mg/kg	> 400 mg/kg	> 200 mg/kg	> 200 mg/kg	>200 mg/kg	> 200 mg/kg	0.1			
CN1C(=O)CCC1(O)c1ccccc1 (stereo unspecified)	150 mg/kg	138 mg/kg	300 mg/kg	> 200 mg/kg	> 200 mg/kg	>200 mg/kg	> 200 mg/kg				
CN(C)C(=O)CCC(=O)c1cccc(C(F)(F)F)c1	127.6 mg/kg	> 37.5 mg/kg	300 mg/kg	> 50 mg/kg	> 50 mg/kg	>37.5 mg/kg	> 50 mg/kg				
CCN1C(=O)CCC1(O)c1cccc(C(F)(F)F)c1 (stereo unspecified)	68.8 mg/kg	> 75 mg/kg	> 400 mg/kg	> 100 mg/kg	> 100 mg/kg	>75 mg/kg	> 100 mg/kg		inactive		
NC(=O)/C=C/c1cccc(C(F)(F)F)c1	17.2 mg/kg	49.5 mg/kg	260 mg/kg	54.5 mg/kg	37.5 mg/kg	46.9 mg/kg	42.9 mg/kg			inactive	
Cc1cccc(C2(O)CCC(=O)N2C)c1 (stereo unspecified)	49.5 mg/kg	60.9 mg/kg	300 mg/kg	138 mg/kg	81.5 mg/kg	111.5 mg/kg	93 mg/kg		inactive		
O=C(/C=C/c1ccccc1)NCCO [IDROCILAMIDE]	75 mg/kg	117 mg/kg	> 400 mg/kg	> 200 mg/kg	183 mg/kg	>200 mg/kg	183 mg/kg				
CC(C)NC(=O)CCC(=O)c1cccc(C(F)(F)F)c1	126.9 mg/kg	> 150 mg/kg	> 400 mg/kg	> 200 mg/kg	> 200 mg/kg	>150 mg/kg	> 200 mg/kg				
CCCN1C(=O)CCC1(O)c1cccc(C(F)(F)F)c1 (stereo unspecified)	131.9 mg/kg	150 mg/kg	> 400 mg/kg	200 mg/kg	> 200 mg/kg	>200 mg/kg	> 200 mg/kg				
CN1C(=O)CCC1(O)c1ccc(C(F)(F)F)cc1 (stereo unspecified)	>200 mg/kg	132 mg/kg	> 400 mg/kg	> 200 mg/kg	> 200 mg/kg	140.5 mg/kg	> 200 mg/kg				
Cc1ccccc1-n1c(C)nc2ccccc2c1=O [METHAQUALONE]	21.9 mg/kg	31.5 mg/kg	565 mg/kg	39.8 mg/kg	35.6 mg/kg	31.5 mg/kg	34.4 mg/kg	1			
O=C(CCC(=O)c1cccc(C(F)(F)F)c1)NC1CCCCC1	>200 mg/kg	> 200 mg/kg	> 400 mg/kg	> 200 mg/kg	> 200 mg/kg	>200 mg/kg	> 200 mg/kg				
CNC(=O)/C=C(\C)c1cccc(C(F)(F)F)c1	56.3 mg/kg	> 75 mg/kg	> 400 mg/kg	> 100 mg/kg	87.5 mg/kg	>75 mg/kg	87.5 mg/kg				
CN(C)C(=O)/C=C/c1cccc(C(F)(F)F)c1	>75 mg/kg		300 mg/kg				> 75 mg/kg				>75 mg/kg
O=C(/C=C/c1cccc(C(F)(F)F)c1)NCCO	66.7 mg/kg	100 mg/kg	400 mg/kg	186 mg/kg	78.6 mg/kg	115.8 mg/kg	117 mg/kg				
CCCCN1C(=O)CCC1(O)c1cccc(C(F)(F)F)c1 (stereo unspecified)	150 mg/kg	183 mg/kg	> 400 mg/kg	> 200 mg/kg	> 200 mg/kg	>200 mg/kg	> 200 mg/kg			inactive	
CNC(=O)/C=C/c1cccc(C(F)(F)F)c1	76.3 mg/kg	84.1 mg/kg	275 mg/kg	200 mg/kg	92.9 mg/kg	149 mg/kg	120 mg/kg	0.5			
CN1CCN(C(=O)CCC(=O)c2cccc(C(F)(F)F)c2)CC1	>37.5 mg/kg	> 37.5 mg/kg	> 400 mg/kg	> 50 mg/kg	> 50 mg/kg	>37.5 mg/kg	> 50 mg/kg				
CN1CCN(C(=O)/C=C/c2cccc(C(F)(F)F)c2)CC1	>75 mg/kg	> 75 mg/kg	300 mg/kg	> 100 mg/kg	> 100 mg/kg	>75 mg/kg	> 100 mg/kg				
CCC(O)CNC(=O)/C=C/c1cccc(C(F)(F)F)c1 (stereo unspecified)	68.8 mg/kg	64.4 mg/kg	333 mg/kg	92.9 mg/kg	87.5 mg/kg	57.9 mg/kg	90 mg/kg			inactive	
CC(C)CNC(=O)CCC(=O)c1cccc(C(F)(F)F)c1	>200 mg/kg	> 200 mg/kg	162 mg/kg	> 200 mg/kg	> 200 mg/kg	>200 mg/kg	> 200 mg/kg				
CNC(=O)/C(C)=C/c1cccc(C(F)(F)F)c1	24.7 mg/kg	68.8 mg/kg	300 mg/kg	> 100 mg/kg	75 mg/kg	>75 mg/kg	75 mg/kg	0.3			
CCC(C)NC(=O)CCC(=O)c1cccc(C(F)(F)F)c1 (stereo unspecified)	>50 mg/kg	> 200 mg/kg	300 mg/kg	> 200 mg/kg	> 200 mg/kg	>150 mg/kg	> 200 mg/kg				
CCNC(=O)/C=C/c1cccc(C(F)(F)F)c1	>75 mg/kg		333 mg/kg				90 mg/kg				>75 mg/kg
CN1C(=O)CCC1(O)c1cccc(C(F)(F)F)c1 (stereo unspecified)	45.1 mg/kg	51.6 mg/kg	367 mg/kg	133 mg/kg	93.8 mg/kg	106.5 mg/kg	129 mg/kg	1			

Source: ChEMBL document CHEMBL1123065, “Sleep-inducing N-alkyl-5-[m-(trifluoromethyl)phenyl]-5-hydroxy-2-pyrrolidinones and N-alkyl-3-(trifluoromethyl)cinnamamides” (J Med Chem, 1985)
